Screening data (PubChem)
L major viab: Leishmania major promastigote growth inhibition, primary screen; Leishmania major promastigotes, resazurin fluorescence viability; inhibition, % at 10 µM; 200,000 tested, 9% active;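 note: promastigotes grown with compound for 44 hours at 28 °C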
ABCB1 inh: ABCB1 efflux pump inhibitors, primary screen, cell-based, multiplex, flow cytometry, ABCG2 counter-screen | 190,000 tested, 0.067% active | inhibition, % at 6.6 µM | AID 1326, 2008 | ATP-dependent translocase ABCB1 (Homo sapiens), P08183 | CCRF-Adr cells, JC-1 efflux; in the data active = inhibition above about 40%;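 note: 0% = vehicle and 100% = reference inhibitor; higher value means more JC-1 retained so stronger ABCB1 efflux block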
GSH bead fluor: compound fluorescence on glutathione beads, profiling panel, artefact control, biophysical, 488/530 nm, flow cytometry; AID 1776, 2009; GSH beads flow cytometry, compound fluorescence 488/530 nm; hits give high values; fluorescence (KMESF) at 10 µM; 190,000 tested, 0.25% active; in the data active = fluorescence above about 89;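 note: glutathione beads carrying GST-tagged Bcl family fusion proteins plus one bare bead set; values are compound well signal with DMSO vehicle wells as background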
ABCG2 inh: ABCG2 efflux pump inhibitors, primary screen, multiplex with ABCB1, IgMXP3 cells, flow cytometry; JC-1 efflux; AID 1325, 2008; 190,000 tested, 0.1% active; Broad substrate specificity ATP-binding cassette transporter ABCG2 (Homo sapiens), Q9UNQ0; inhibition, % at 6.6 µM;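 active = inhibition above 80%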;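 note: 0% = DMSO and 100% = nicardipine control wells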
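Assay system – ABCG2 IgMXP3 and barcoded ABCB1 CCRF-Adr cell mix · Input – 3 million cells/mL in well · Reagent – JC-1 fluorescent substrate · Compound – single test compound dose, 6.6 µM final · Timing – 10 min exposure at 25 °C with rotation, no wash · Detection – flow cytometry of retained JC-1 fluorescence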
Avidin fluor: green autofluorescence of compounds with avidin beads – biophysical, 488/530 nm, flow cytometry, artefact control, profiling panel | AID 1775, 2009 | 220,000 tested, 0.38% active | fluorescence (KMESF) at 10 µM | compound fluorescence 488/530 nm; hits give high values; in the data active = fluorescence above about 47
PKD1 kinase inh: inhibitors of human PKD1 kinase, biochemical, fluorescence polarization | PKD1 kinase fluorescence polarization assay | inhibition, % (test concentration not listed) | 200,000 tested, 0.056% active
Target sequence (Q15139 whole entry, looked up): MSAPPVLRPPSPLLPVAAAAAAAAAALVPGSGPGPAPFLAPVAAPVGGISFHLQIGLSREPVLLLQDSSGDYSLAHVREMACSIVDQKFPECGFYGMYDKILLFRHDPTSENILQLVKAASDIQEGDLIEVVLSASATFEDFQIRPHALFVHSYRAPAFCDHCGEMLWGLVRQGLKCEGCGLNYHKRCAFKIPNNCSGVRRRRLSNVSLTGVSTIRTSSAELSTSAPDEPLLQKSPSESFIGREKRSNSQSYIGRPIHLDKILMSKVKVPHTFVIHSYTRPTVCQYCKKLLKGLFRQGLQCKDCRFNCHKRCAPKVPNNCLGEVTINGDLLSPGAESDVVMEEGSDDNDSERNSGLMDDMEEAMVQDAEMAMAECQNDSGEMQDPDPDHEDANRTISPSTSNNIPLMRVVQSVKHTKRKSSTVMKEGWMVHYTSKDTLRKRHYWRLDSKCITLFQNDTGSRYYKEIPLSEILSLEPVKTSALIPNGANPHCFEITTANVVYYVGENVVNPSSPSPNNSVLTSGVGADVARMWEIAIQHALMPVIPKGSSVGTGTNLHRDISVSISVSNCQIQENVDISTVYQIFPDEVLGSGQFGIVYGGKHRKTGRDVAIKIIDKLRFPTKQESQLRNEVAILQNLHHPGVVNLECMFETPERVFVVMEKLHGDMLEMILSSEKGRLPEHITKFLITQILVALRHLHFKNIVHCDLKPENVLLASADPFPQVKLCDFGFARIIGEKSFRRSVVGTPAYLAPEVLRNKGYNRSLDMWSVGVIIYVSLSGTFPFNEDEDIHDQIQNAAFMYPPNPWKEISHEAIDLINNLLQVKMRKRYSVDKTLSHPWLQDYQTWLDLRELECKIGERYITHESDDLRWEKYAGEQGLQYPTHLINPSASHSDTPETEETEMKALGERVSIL
Starred values were filed as active, the others as inactive. Only a selection was taken, and hits are over-represented in it overall. Cut-off read from the data, not from the text of the source, unless noted: active = inhibition above about 50%; inactive = the rest.

Results for COCCCn1c(N)c(C(=O)OCCOC)c2nc3ccccc3nc21 ?
L major viab: 4.4; ABCB1 inh: -5.7; GSH bead fluor: 12; ABCG2 inh: -1.6; Avidin fluor: 10; PKD1 kinase inh: 2.0

Results for Cc1cccn2c(=O)c3c(nc12)N1CCCCCC1C1(C3)C(=O)N(C)C(=O)N(C)C1=O (configuration not stated) ?
Avidin fluor: 6

What do the screens show for `Clc1ccc(CSC(Cn2ccnc2)c2ccc(Cl)cc2Cl)cc1` (configuration not stated)?
L major viab: 98.8*; ABCB1 inh: 1.0; GSH bead fluor: 21; ABCG2 inh: 4.3; Avidin fluor: 8; PKD1 kinase inh: -6.1

How did Cc1cccn2c(=O)c3c(nc12)N1CCc2ccccc2C1C1(C3)C(=O)NC(=O)N(C)C1=O (configuration not stated) do in these assays?
L major viab: 50.2*; ABCB1 inh: 0.7; GSH bead fluor: 26; ABCG2 inh: 0.6; Avidin fluor: 4; PKD1 kinase inh: 2.5

Results for N=Cc1c(O)n(-c2ccccc2)c(=O)n(-c2ccccc2)c1=O ?
Avidin fluor: 3

How did COc1ccccc1Sc1ccccc1CC(C)N (configuration not stated) do in these assays?
L major viab: 94.8*; ABCB1 inh: 0.2; GSH bead fluor: 4; ABCG2 inh: 1.6; Avidin fluor: 13; PKD1 kinase inh: -1.7

What do the screens show for `CN(C)CCc1nn[nH]n1`?
L major viab: -6.5; ABCB1 inh: 0.2; GSH bead fluor: 15; ABCG2 inh: 3.0; Avidin fluor: 24; PKD1 kinase inh: 1.5

What do the screens show for `N=C1c2ccccc2CN1NC(=O)C1CC1`?
L major viab: -5.3; ABCB1 inh: 0.0; GSH bead fluor: 13; ABCG2 inh: 0.9; Avidin fluor: 13; PKD1 kinase inh: 13.8

How did CCCCCCn1c(=O)c(C(=O)Nc2nnc(C)s2)c(O)c2ccccc21 do in these assays?
L major viab: 3.6; ABCB1 inh: -1.1; GSH bead fluor: 15; ABCG2 inh: -2.0; Avidin fluor: 11; PKD1 kinase inh: 1.1

How did CCCCN1C(=O)NC(=O)C2(Cc3c(nc4c(C)cccn4c3=O)N3CCc4ccccc4C32)C1=O (configuration not stated) do in these assays?
L major viab: 96.2*; ABCB1 inh: 2.9; GSH bead fluor: 24; ABCG2 inh: 2.0; Avidin fluor: 7; PKD1 kinase inh: -4.3

What do the screens show for `CCn1cc(CN2CCCC(C(=O)c3sccc3C)C2)cn1` (configuration not stated)?
L major viab: 53.6*; ABCB1 inh: 1.2; GSH bead fluor: 11; ABCG2 inh: 1.3; Avidin fluor: 3; PKD1 kinase inh: 1.7

Results for c1ccc2cc(C3N4CCCN34)ccc2c1 (configuration not stated) ?
L major viab: -1.2; ABCB1 inh: -0.4; GSH bead fluor: 13; ABCG2 inh: -0.3; Avidin fluor: 8; PKD1 kinase inh: -5.8

How did Cc1cc(OCCN2CC2)c2ccccc2n1 do in these assays?
Avidin fluor: 7

How did Cc1ccc2c(c1)N(CCC(=O)N1CCC3(CC1)OCCO3)C(=O)C(C)O2 (configuration not stated) do in these assays?
L major viab: -7.7; ABCB1 inh: 0.2; GSH bead fluor: 13; ABCG2 inh: 1.1; Avidin fluor: 39; PKD1 kinase inh: -6.3

Results for CCCC(=O)c1ccc(CP(=O)(OCC)OCC)o1 ?
Avidin fluor: 10

Results for CN1C(=O)C(=Cc2ccccc2Oc2ccc(Cl)cc2)C(=O)N(C)C1=O ?
L major viab: 62.2*; ABCB1 inh: -0.6; GSH bead fluor: 23; ABCG2 inh: -1.5; Avidin fluor: 26; PKD1 kinase inh: -8.5

What do the screens show for `CC(C)(C)c1ccc(C(=O)C2CCCN(Cc3ccon3)C2)cc1` (configuration not stated)?
L major viab: 80.1*; ABCB1 inh: 0.6; GSH bead fluor: 17; ABCG2 inh: 0.6; Avidin fluor: 6; PKD1 kinase inh: -3.9

Results for O=C(NC1CN2CCC1CC2)c1cc(Cl)c([N+](=O)[O-])c2nc[nH]c12 (configuration not stated) ?
L major viab: 36.0; ABCB1 inh: 0.6; GSH bead fluor: 9; ABCG2 inh: 6.2; Avidin fluor: 4; PKD1 kinase inh: 8.5

What do the screens show for `O=C1NC(=O)C(=Cc2cc(Cl)ccc2OCc2ccc(C(=O)O)cc2)C(=O)N1`?
L major viab: 93.5*; ABCB1 inh: -0.4; GSH bead fluor: 15; ABCG2 inh: 0.6; Avidin fluor: 6; PKD1 kinase inh: -1.4

What do the screens show for `COc1ccc(NP(=O)(Oc2cccc(C)c2)Oc2cccc(C)c2)cc1OC`?
Avidin fluor: 7

How did CCN1CCN(c2ccc([N+](=O)[O-])cc2C=C2C(=O)NC(=O)NC2=O)CC1 do in these assays?
L major viab: 59.7*; ABCB1 inh: 0.3; GSH bead fluor: 11; ABCG2 inh: 10.0; Avidin fluor: 6; PKD1 kinase inh: -4.0

Results for CCOC(=O)c1c(N)n(Cc2ccc(OC)cc2)c2nc3ccccc3nc12 ?
L major viab: 96.2*; ABCB1 inh: 4.8; GSH bead fluor: 15; ABCG2 inh: 6.7; Avidin fluor: 9; PKD1 kinase inh: 7.5

Results for COCCNC(=O)c1c(N)n(CCC(C)C)c2nc3ccccc3nc12 ?
L major viab: 100.2*; ABCB1 inh: 0.7; GSH bead fluor: 9; ABCG2 inh: 4.8; Avidin fluor: 22; PKD1 kinase inh: -8.1

What do the screens show for `CCCCn1c(O)c(/C=C/C=Nc2ccccc2)c(=O)[nH]c1=O`?
L major viab: -3.5; ABCB1 inh: 0.3; GSH bead fluor: 11; ABCG2 inh: 42.3; Avidin fluor: 24; PKD1 kinase inh: -7.0

What do the screens show for `O=C(Cn1cc(C(=O)c2ccccc2)c2ccccc21)NCc1ccco1`?
L major viab: 8.8; ABCB1 inh: -0.6; GSH bead fluor: 20; ABCG2 inh: 3.7; Avidin fluor: 50*; PKD1 kinase inh: 1.4

Results for O=C(c1ccco1)c1cn(Cc2ccc(Cl)cc2)c2ccccc12 ?
L major viab: 79.6*; ABCB1 inh: 2.5; GSH bead fluor: 26; ABCG2 inh: 13.8; Avidin fluor: 33; PKD1 kinase inh: -8.9

How did O=C(C1CC(=O)N(C2CCCCCCC2)C1)N1CCC2(CC1)OCCO2 (configuration not stated) do in these assays?
L major viab: 0.8; ABCB1 inh: -0.1; GSH bead fluor: 12; ABCG2 inh: -0.6; Avidin fluor: 30; PKD1 kinase inh: 3.1
